This is an account of results in ChEMBL document CHEMBL1158809, “Pseudotrienic acids A and B, two bioactive metabolites from Pseudomonas sp. MF381-IODS” (2005).

The source made the active and inactive calls. The calls are words filed in the database; no cut-off is given here.

One assay has as its system Candida albicans. Description: Antimicrobial activity against Candida albicans up to 100 ug/mL. It counts as functional, organism-based. In a few lines:
(§1)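 Minimum inhibitory concentration was measured in a microtiter plate growth bioassay against a panel of human and agricultural fungal pathogens and Gram-positive and Gram-negative bacteria.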

The next assay has as its system Pseudomonas syringae. In words: Antimicrobial activity against Pseudomonas syringae pv. syringae. It counts as functional.
In the next assay the test system is Fusarium oxysporum. Description: Antimicrobial activity against Fusarium oxysporum up to 100 ug/mL. It counts as functional, organism-based. The essentials:
as §1

A further assay has as its system Pseudomonas savastanoi. In words: Antimicrobial activity against Pseudomonas savastanoi up to 100 ug/mL. It counts as functional, organism-based. The essentials: as §1
For another assay, the system named is Heterobasidion annosum. In words: Antimicrobial activity against Heterobasidion annosum up to 100 ug/mL. It counts as functional, organism-based. The essentials:
as §1

The test system of another assay is Microsporum canis. Description: Antimicrobial activity against Microsporum canis up to 100 ug/mL. It counts as functional, organism-based. In a few lines: as §1
For the next assay, the system named is Aspergillus fumigatus. Description: Antimicrobial activity against Aspergillus fumigatus up to 100 ug/mL. It counts as functional, organism-based. The essentials: as §1
A further assay relates to Fusarium culmorum. Description: Antimicrobial activity against Fusarium culmorum up to 100 ug/mL. It counts as functional, organism-based. In a few lines:
as §1

The test system of the next assay is Drechslera. In words: Antimicrobial activity against Drechslera sorokiniana up to 100 ug/mL. It counts as functional, organism-based. The essentials:
as §1

Another assay relates to Staphylococcus aureus. In words: Antimicrobial activity against Staphylococcus aureus. It counts as functional.

In the case of `CCCCCCCCCC(O)/C=C/C(C)=C/CC(=O)NC[C@H](O)[C@H](C)C(=O)NCC/C=C/C=C/C=C/C(=O)O` (mixture of isomers) [PSEUDOTRIENIC ACID A], the outcome with Candida albicans, in the assay with Fusarium oxysporum, with Pseudomonas savastanoi, in the assay on Heterobasidion annosum, with Microsporum canis and with Aspergillus fumigatus was inactive. Moreover, the outcome with Fusarium culmorum and in the assay on Drechslera was inactive. The MIC with Pseudomonas syringae and in the assay on Staphylococcus aureus was 70 µg/mL in each case.
Turning to `CCCCCCCC(O)/C=C/C(C)=C/CC(=O)NC[C@H](O)[C@H](C)C(=O)NCC/C=C/C=C/C=C/C(=O)O` (mixture of isomers) [PSEUDOTRIENIC ACID B], the outcome in the assay with Candida albicans, in the assay on Fusarium oxysporum, with Pseudomonas savastanoi, with Heterobasidion annosum, in the assay on Microsporum canis and with Aspergillus fumigatus was inactive. Moreover, the outcome in the assay with Fusarium culmorum and in the assay with Drechslera was inactive. Further, the MIC against Pseudomonas syringae and with Staphylococcus aureus was 70 µg/mL each time.
